Reference: ChEMBL document CHEMBL4680082 (J Med Chem, 2016)
“And” between values parts separate entries of the source, which are not always exact repeats. Equal entries are not always repeated.

Key:
[1] = target: T1, 5-hydroxytryptamine receptor 2C (Homo sapiens) (UniProt P28335); assay: Agonist activity at human 5-HT2C receptor expressed in human Flp-In-293 cells assessed as induction of calcium flux incubated for 1 hr by Fluo-4 direct dye based FLIPR assay relative to 5-HT; type: functional, cell-based; conditions: filed as agonist
T1 sequence (whole entry): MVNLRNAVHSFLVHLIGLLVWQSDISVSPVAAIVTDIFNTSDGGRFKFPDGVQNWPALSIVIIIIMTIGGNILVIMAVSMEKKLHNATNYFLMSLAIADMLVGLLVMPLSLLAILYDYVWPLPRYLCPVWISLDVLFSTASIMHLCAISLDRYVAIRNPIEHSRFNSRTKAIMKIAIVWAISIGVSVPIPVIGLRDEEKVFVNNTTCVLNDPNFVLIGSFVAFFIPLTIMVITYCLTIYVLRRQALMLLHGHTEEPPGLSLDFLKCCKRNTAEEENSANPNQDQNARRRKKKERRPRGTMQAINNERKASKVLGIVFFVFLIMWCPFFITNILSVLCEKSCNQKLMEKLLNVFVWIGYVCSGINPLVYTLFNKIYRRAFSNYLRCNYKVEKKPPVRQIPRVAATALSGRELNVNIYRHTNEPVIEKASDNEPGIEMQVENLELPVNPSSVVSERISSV

[2] = target: T2, 5-hydroxytryptamine receptor 2B (Homo sapiens, UniProt P41595); assay: Agonist activity at human 5-HT2B receptor expressed in human Flp-In-293 cells assessed as induction of calcium flux incubated for 1 hr by Fluo-4 direct dye based FLIPR assay relative to 5-HT; type: functional, cell-based
T2 sequence (P41595 whole entry): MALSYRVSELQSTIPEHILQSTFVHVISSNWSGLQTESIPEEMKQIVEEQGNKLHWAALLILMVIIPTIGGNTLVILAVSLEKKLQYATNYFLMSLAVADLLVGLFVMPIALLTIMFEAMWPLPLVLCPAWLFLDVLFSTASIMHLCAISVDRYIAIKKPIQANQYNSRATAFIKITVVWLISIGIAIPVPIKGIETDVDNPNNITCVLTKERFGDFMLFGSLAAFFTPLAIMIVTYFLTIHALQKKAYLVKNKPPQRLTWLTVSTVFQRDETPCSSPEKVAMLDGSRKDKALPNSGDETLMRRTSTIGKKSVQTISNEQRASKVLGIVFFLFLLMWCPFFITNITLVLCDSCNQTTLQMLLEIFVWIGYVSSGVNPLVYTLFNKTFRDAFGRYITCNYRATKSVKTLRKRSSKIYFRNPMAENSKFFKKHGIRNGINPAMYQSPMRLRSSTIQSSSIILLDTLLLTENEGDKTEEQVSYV

[3] = target: T3, 5-hydroxytryptamine receptor 2A (Homo sapiens, UniProt P28223); assay: Agonist activity at human 5-HT2A receptor expressed in human Flp-In-293 cells assessed as induction of calcium flux incubated for 1 hr by Fluo-4 direct dye based FLIPR assay relative to 5-HT; type: functional, cell-based
T3 sequence (P28223 whole entry): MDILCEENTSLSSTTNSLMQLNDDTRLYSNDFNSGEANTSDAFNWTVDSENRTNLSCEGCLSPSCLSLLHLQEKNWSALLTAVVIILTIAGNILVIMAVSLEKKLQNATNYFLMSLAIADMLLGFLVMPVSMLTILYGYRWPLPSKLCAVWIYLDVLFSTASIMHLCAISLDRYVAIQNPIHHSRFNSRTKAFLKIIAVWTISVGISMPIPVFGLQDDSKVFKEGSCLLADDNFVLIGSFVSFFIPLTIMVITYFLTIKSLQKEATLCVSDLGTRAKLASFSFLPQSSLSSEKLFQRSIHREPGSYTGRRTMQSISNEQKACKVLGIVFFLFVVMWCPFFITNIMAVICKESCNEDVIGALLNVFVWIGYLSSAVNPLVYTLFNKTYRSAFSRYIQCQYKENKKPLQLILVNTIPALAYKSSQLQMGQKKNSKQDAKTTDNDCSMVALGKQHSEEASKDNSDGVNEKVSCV

[4] = target: T4, 5-hydroxytryptamine receptor 2C (Homo sapiens, UniProt P28335);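 further: Agonist-induced calcium flux in Flp-In-293 cells expressing the human receptor, read by FLIPR with Fluo-4 Direct dye after 1 hr incubation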
T4 sequence (P28335 whole entry): T1 sequence (whole entry)

[5] = target: T2, 5-hydroxytryptamine receptor 2B
[6] = target: T3, 5-hydroxytryptamine receptor 2A
[7] = target: T1, 5-hydroxytryptamine receptor 2C (Homo sapiens); assay: Agonist activity at human 5-HT2C receptor expressed in human Flp-In-293 cells assessed as induction of calcium flux by measuring log (Emax/EC50) incubated for 1 hr by Fluo-4 direct dye based FLIPR assay; type: functional, cell-based
[8] = target: T2, 5-hydroxytryptamine receptor 2B; assay: Agonist activity at human 5-HT2B receptor expressed in human Flp-In-293 cells assessed as induction of calcium flux by measuring log(Emax/EC50) incubated for 1 hr by Fluo-4 direct dye based FLIPR assay; type: functional, cell-based
[9] = target: T3, 5-hydroxytryptamine receptor 2A; assay: Agonist activity at human 5-HT2A receptor expressed in human Flp-In-293 cells assessed as induction of calcium flux by measuring log(Emax/EC50) incubated for 1 hr by Fluo-4 direct dye based FLIPR assay; type: functional, cell-based
[10] = target: T4, 5-hydroxytryptamine receptor 2C; assay: Agonist activity at human 5-HT2C INI receptor expressed in human Flp-In-293 cells assessed as induction of calcium flux incubated for 1 hr by Fluo-4 direct dye based FLIPR assay; type: functional, cell-based
Method in brief: (§1)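 Calcium flux in Flp-In-293 cells stably expressing the human 5-HT2C INI isoform, Fluo-4 Direct loading for 1 h at 37 °C. Drug dilutions identical to those in the parallel Tango assay, 300 s read at 1 read/s, normalized to % 5-HT. Triplicate, mean ± SEM (n = 3). Bias factors were calculated from change in relative activity, log(Emax/EC50).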

[11] = target: T1, 5-hydroxytryptamine receptor 2C (Homo sapiens); assay: Agonist activity at human 5-HT2C INI receptor expressed in human Flp-In-293 cells assessed as induction of calcium flux incubated for 1 hr by Fluo-4 direct dye based FLIPR assay relative to 5-HT; type: functional, cell-based; conditions: filed as agonist; method in brief: as §1
[12] = target: T4, 5-hydroxytryptamine receptor 2C; assay: Agonist activity at human 5-HT2C INI receptor expressed in human HEK293 cells assessed as induction of beta-arrestin-2 recruitment incubated for 20 hrs by Tango assay; type: cell-based
Method in brief: (§2)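 Tango assay in HTLA cells (HEK line expressing TEV-fused β-arrestin-2 and tTA-driven luciferase) transfected with 5-HT2C INI–tTA fusion carrying a TEV site. Cells were stimulated with the same dilutions used for FLIPR, 20 h at 37 °C and 5% CO2, then lysed with Bright-Glo for 20 min at room temperature and read by luminescence. Data normalized to % 5-HT and fitted sigmoidally; n = 3 in triplicate. Bias from log(Emax/EC50).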

[13] = target: T1, 5-hydroxytryptamine receptor 2C (Homo sapiens); assay: Agonist activity at human 5-HT2C INI receptor expressed in human HEK293 cells assessed as induction of beta-arrestin-2 recruitment incubated for 20 hrs by Tango assay relative to 5HT; type: cell-based; method in brief: as §2
[14] = target: T1, 5-hydroxytryptamine receptor 2C (Homo sapiens); assay: Agonist activity at human 5-HT2C INI receptor expressed in human Flp-In-293 cells assessed as induction of calcium flux by measuring log (Emax/EC50) incubated for 1 hr by Fluo-4 direct dye based FLIPR assay; type: functional, cell-based; method in brief: as §1
[15] = target: T1, 5-hydroxytryptamine receptor 2C (Homo sapiens); assay: Agonist activity at human 5-HT2C INI receptor expressed in human HEK293 cells assessed as induction of beta-arrestin-2 recruitment by measuring log (Emax/EC50) incubated for 20 hrs by Tango assay relative to 5HT; type: cell-based; method in brief: as §2
[16] = target: T1, 5-hydroxytryptamine receptor 2C (Homo sapiens); assay: Bias factor, ratio of log(Emax/EC50) of lorcaserin to test compound for agonist activity at human 5-HT2C INI receptor expressed in human Flp-In-293 cells assessed as induction of calcium flux incubated for 1 hr by Fluo-4 direct dye based FLIPR assay; type: functional, cell-based; method in brief: as §1
[17] = target: T1, 5-hydroxytryptamine receptor 2C (Homo sapiens); assay: Bias factor, ratio of log(Emax/EC50) of lorcaserin to test compound for agonist activity at human 5-HT2C INI receptor expressed in human HEK293 cells assessed as induction of beta-arrestin-2 recruitment incubated for 20 hrs by Tango assay; type: cell-based; method in brief: as §2

NC[C@@H]1C[C@H]1c1c(OCCF)ccc2occc12
Emax [1]: 98% | Emax [2]: 34% | Emax [3]: 22% | EC50 [4]: 33 nM | EC50 [5]: 448 nM | EC50 [6]: 393 nM

COc1ccc2c(c1[C@H]1C[C@@H]1CN)CCO2
Emax [1]: 101% | log(ratio) [7]: 8.05 | Emax ([2]; filed as agonist): 70% | log(ratio) [8]: 6.96 | Emax ([3]; filed as agonist): 90% | log(ratio) [9]: 6.89 | EC50 [4]: 8.9 nM | EC50 [5]: 77 nM | EC50 [6]: 117 nM

C=CCOc1ccc2c(c1[C@H]1C[C@@H]1CN)CCO2
Emax [1]: 101% | EC50 [10]: 26 nM | Emax [11]: 93% | EC50 ([12]; read-out: EC50): 267 nM | Emax [13]: 35% | EC50 [4]: 11 nM | EC50 [5]: 258 nM | EC50 [6]: 618 nM

CCOc1ccc2occc2c1[C@@H]1C[C@H]1CN
Emax [1]: 107% | Emax [3]: 15% | EC50 [4]: 26 nM | EC50 [6]: 585 nM

C=CCOc1ccc2occc2c1[C@H]1C[C@@H]1CN
Emax [1]: 103% | EC50 [10]: 8.7 nM | Emax [11]: 92% | EC50 ([12]; read-out: EC50): 20 nM | Emax [13]: 25% | EC50 [4]: 5.3 nM | EC50 [5]: 348 nM | EC50 [6]: 213 nM

COc1ccc2occc2c1[C@H]1C[C@@H]1CN
Emax [1]: 93% | log(ratio) [7]: 8.76 | Emax ([2]; filed as agonist): 64% | log(ratio) [8]: 6.76 | Emax ([3]; filed as agonist): 86% | log(ratio) [9]: 7.37 | EC50 [4]: 1.6 nM | EC50 [5]: 111 nM | EC50 [6]: 37 nM

COc1ccc2occc2c1[C@@H]1C[C@H]1CN
Emax [1]: 96% | log(ratio) [7]: 8.16 | Emax ([2]; filed as agonist): 55% | log(ratio) [8]: 5.88 | Emax ([3]; filed as agonist): 66% | log(ratio) [9]: 6.78 | EC50 [4]: 6.76 nM and 6.6 nM | EC50 [5]: 725 nM | EC50 [6]: 109 nM

CC(C)Oc1ccc2occc2c1[C@H]1C[C@@H]1CN
Emax [1]: 99% | log(ratio) [7]: 8.2 | Emax [2]: 39% | log(ratio) [8]: 6.35 | Emax ([3]; filed as agonist): 79% | log(ratio) [9]: 6.42 | EC50 [4]: 6.2 nM | EC50 [5]: 174 nM | EC50 [6]: 298 nM

NC[C@H]1C[C@@H]1c1c(OCCF)ccc2c1CCO2
Emax [1]: 76% | Emax ([3]; filed as agonist): 63% | EC50 [10]: 41 nM | Emax [11]: 93% | EC50 ([12]; read-out: EC50): 318 nM | EC50 ([12]; read-out: pEC50 (converted)): 324 nM | Emax ([13]; filed as agonist): 42% | EC50 [4]: 73 nM | EC50 [6]: 2320 nM

CCOc1ccc2c(c1[C@H]1C[C@@H]1CN)CCO2
Emax [1]: 106% | log(ratio) [7]: 8.59 | Emax ([2]; filed as agonist): 58% | log(ratio) [8]: 7.03 | Emax ([3]; filed as agonist): 81% | log(ratio) [9]: 6.86 | EC50 [4]: 2.7 nM | EC50 [5]: 58.9 nM and 54 nM | EC50 [6]: 113 nM

C[C@H](N)Cn1ccc2cc(F)c(Cl)cc21
EC50 [10]: 2.2 nM | Emax [11]: 99% | log(ratio) [14]: 8.65 | EC50 ([12]; read-out: EC50): 10 nM | EC50 ([12]; read-out: pEC50 (converted)): 10.7 nM | Emax ([13]; filed as agonist): 87% | log(ratio) [15]: 7.94 | Ratio [16]: 0.3 | Ratio [17]: 3.3

CCOc1ccc2occc2c1[C@H]1C[C@@H]1CN
Emax [1]: 106% | Emax ([3]; filed as agonist): 74% | EC50 [4]: 2.6 nM | EC50 [5]: 84 nM | EC50 [6]: 111 nM

CCOc1ccc2c(c1[C@@H]1C[C@H]1CN)CCO2
Emax [1]: 105% | log(ratio) [7]: 7.41 | Emax [2]: 30% | log(ratio) [8]: 5.58 | Emax [3]: 35% | log(ratio) [9]: 5.55 | EC50 [4]: 41 nM | EC50 [5]: 781 nM | EC50 [6]: 976 nM

C[C@H]1CNCCc2ccc(Cl)cc21
Emax ([13]; filed as agonist): 91%

NC[C@@H]1C[C@H]1c1c(OCCF)ccc2c1CCO2
Emax [1]: 79% | Emax ([3]; filed as agonist): 55% | EC50 [4]: 302 nM | EC50 [6]: 1960 nM

C=CCOc1ccc2oc(CC)cc2c1[C@H]1C[C@@H]1CN
EC50 [10]: 25 nM | EC50 ([12]; read-out: EC50): 30 nM | EC50 [4]: 23 nM | EC50 [5]: 433 nM

CCc1cc2c([C@H]3C[C@@H]3CN)c(OCCF)ccc2o1
Emax [1]: 106% | EC50 [10]: 22 nM | Emax [11]: 93% | EC50 ([12]; read-out: EC50): 96 nM | Emax ([13]; filed as agonist): 50% | EC50 [4]: 11 nM | EC50 [5]: 550 nM | EC50 [6]: 2210 nM

COc1ccc2c(c1[C@@H]1C[C@H]1CN)CCO2
Emax [1]: 102% | log(ratio) [7]: 7.73 | Emax ([2]; filed as agonist): 45% | log(ratio) [8]: 6.21 | Emax ([3]; filed as agonist): 66% | log(ratio) [9]: 6.35 | EC50 [4]: 19 nM | EC50 [5]: 279 nM | EC50 [6]: 295 nM

CC(C)Oc1ccc2occc2c1[C@@H]1C[C@H]1CN
Emax [1]: 97% | log(ratio) [7]: 7.66 | Emax [2]: 25% | log(ratio) [8]: 5.74 | Emax [3]: 38% | log(ratio) [9]: 5.61 | EC50 [4]: 21 nM | EC50 [5]: 453 nM | EC50 [6]: 938 nM
